Diaphorase act = diaphorase activation or chemical reduction counter-screen | 190,000 tested, 0.005% active | AID 1229 | Diaphorase/resazurin coupled assay, resorufin fluorescence, 16 min; hits give high values; 1 = vehicle wells, 0 = NADH-free wells | activation factor at 20 µM;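 active means diaphorase activity raised at least twofold by the compound at 20 µM; inactive means activation factor below 2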
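Material: purified diaphorase enzyme from Clostridium kluyveri / Medium: HEPES pH 7.4 buffer with MgCl2 and Tween 20 / Schedule: enzyme reaction of 16 min at room temperature / Measured by: resorufin fluorescence, excitation 544 nm, emission 590 nm / Evaluation: rise in resorufin formation, marking diaphorase activation or chemical reduction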
PMI activator = activators of human phosphomannose isomerase; P34949; 190,000 tested, 0.005% active; activation factor at 20 µM; purified human PMI, coupled resazurin fluorescence, 20 min; hits give high values; 1 = vehicle control, 0 substrate-free wells;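 active means activation factor of 2 or more at 20 µM, relative to plate controls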
Target sequence (P34949 whole entry, looked up): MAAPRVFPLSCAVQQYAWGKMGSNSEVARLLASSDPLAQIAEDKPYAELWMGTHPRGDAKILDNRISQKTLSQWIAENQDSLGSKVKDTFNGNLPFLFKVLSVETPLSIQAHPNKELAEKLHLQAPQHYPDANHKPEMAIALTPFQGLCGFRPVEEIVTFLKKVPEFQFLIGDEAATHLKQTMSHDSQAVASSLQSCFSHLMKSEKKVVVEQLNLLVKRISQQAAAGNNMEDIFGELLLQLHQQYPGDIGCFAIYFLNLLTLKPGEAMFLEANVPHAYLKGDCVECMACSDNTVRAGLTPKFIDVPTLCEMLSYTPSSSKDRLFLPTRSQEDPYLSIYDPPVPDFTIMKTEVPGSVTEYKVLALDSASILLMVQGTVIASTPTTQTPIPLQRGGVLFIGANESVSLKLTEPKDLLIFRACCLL
G6PDH counter = L. mesenteroides G6PDH inhibition counter-screen. Purified L. mesenteroides G6PDH, diaphorase/resazurin coupled fluorescence, 45 min. inhibition, % at 5 µM. 200,000 tested, 0.12% active. AID 1020; in the data active means inhibition above about 50%
Diaphorase inh = inhibits diaphorase or chemically oxidizes, flagging diaphorase assay artifacts; diaphorase resazurin-to-resorufin fluorescence, NADH, 16 min; bacterial (C. kluyveri) enzyme, not human; inhibition, % at 20 µM; 190,000 tested, 0.69% active; AID 1217;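 active means primary screen inhibition at 20 µM above a set limit, cut at about 50% in these data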
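Benchmarks: positive control wells lacking NADH, neutral wells with DMSO only. System: bacterial diaphorase enzyme (C. kluyveri). Input: 0.14 U/mL diaphorase, enzyme working solution. Detection: resorufin fluorescence, excitation 544 nm, emission 590 nm. Times: 16-min room-temperature incubation before reading.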
PMI act satM6P = PMI (human) activation, high substrate | coupled PMI enzyme assay, resazurin fluorescence, 20 min; hits give high values; 1 = untreated enzyme, 0 = substrate-free blank | P34949 | 190,000 tested, 0.34% active | AID 1216 | activation factor at 20 µM;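 active means activation factor of 2 or more at 20 µM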
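Material: human phosphomannose isomerase with PGI, G6PDH, diaphorase coupling enzymes; amount: PMI at 15 ng/mL final; also added: Mannose-6-phosphate 1.0 mM (near-saturating) plus 0.22 mM NADP+; incubation: enzyme reaction with compound 20 min at room temperature; signal: resorufin fluorescence (Ex 544/Em 590 nm) from resazurin via diaphorase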
Large screens that a line does not name were inactive. In the library only some 1.1% were active in any assay of this set; here they are far more common.

O=[N+]([O-])c1cccc(C2N3CCCN23)c1 (stereo not given)	none
O=C1NC(=O)C2=Cc3ccc(O)cc3OC2(O)N1 (stereo not given)	none
Cc1c(N=Nc2c(O)n(Cc3ccccc3)c(=O)[nH]c2=O)c(=O)n(-c2ccccc2)n1C	none
Cc1ccc(C(=O)c2cc(Br)ccc2N)cc1	none
COc1ccc(CCNC(=O)c2c(N)n(CCN3CCOCC3)c3nc4ccccc4nc23)cc1	Diaphorase inh 58.6
CCOC(=O)C(NC(C)=O)C(OC(C)=O)c1cccc(N(CCCl)CCCl)c1 (stereo not given)	PMI act satM6P 2
N/C(=N\N=C/c1ccc(-c2ccc(O)c(C(=O)O)c2)o1)N[N+](=O)[O-]	Diaphorase inh 56.7
CC1=CC(=C2C(=O)NC(=S)NC2=O)C=C(C(F)(F)F)N1Cc1ccccc1	PMI act satM6P 2
CC(=O)c1ccc(OC(C)C)c(Cc2c(O)[nH]c(=S)[nH]c2=O)c1	PMI act satM6P 2.1
CCc1cc2c(s1)NC(=O)CN=C2c1cccs1	none
CC(c1ccccc1)n1cncc1C(=O)N1CCCC1=O (stereo not given)	none
O=C(CN1CCCCC1)c1cccc(Br)c1	none
O=c1[nH]c(=S)n(C2CC2)c(O)c1/C=N/Nc1cccc2ccccc12	none
CCOc1ccc(N2C(=O)/C(=C\c3cccs3)C(=O)NC2=S)cc1	PMI act satM6P 2.2
CC(=O)OC1(c2ccccc2)CC(C(C)(C)C)CN(C(C)(C)C)C1 (stereo not given)	none
COC(=O)C(O)(c1ccc2c(c1)CCCN2)C(F)(F)F (stereo not given)	none
Cc1cc2c(C(C)C)c(O)c(O)c(C=O)c2c(O)c1-c1c(C)cc2c(C(C)C)c(O)c(O)c(C=O)c2c1O	Diaphorase inh 64.3
O=c1[nH]c(=S)n(C2CC2)c(O)c1/C=N/Nc1ccccc1	PMI act satM6P 2
Cc1ccc2c(c1)CC1(CN2C)C(=O)NC(=O)N(CCc2ccccc2)C1=O (stereo not given)	PMI act satM6P 2.1
O=C(O)c1cccc2c1NC(c1cccc([N+](=O)[O-])c1)C1CC(Sc3ccccc3[N+](=O)[O-])C(Cl)C21 (stereo not given)	Diaphorase inh 94.4
C=CCN1C(=O)NC(=O)/C(=C/c2ccoc2)C1=O	PMI act satM6P 2.2
CCCNC(=O)N1CCC2(CC1)OCCO2	none
Cc1ccc(-n2nc(C)c(C3C(C#N)=C(N)Oc4c3c(=O)oc3ccccc43)c2Cl)cc1 (stereo not given)	none
COc1cc2c(cc1OC)-c1c(OC)c(OC)c(OC)c3ccnc(c13)C2=O	Diaphorase inh 54.6
CN(C)c1ccc(C=C2C(=O)NC(=S)NC2=O)cc1[N+](=O)[O-]	PMI act satM6P 2.1
O=C1NC(=O)N(Cc2ccccc2)C(=O)/C1=C\c1ccco1	PMI act satM6P 2.3
CC(C)Oc1ccc(Cc2c(O)[nH]c(=O)[nH]c2=O)cc1	none
CC1CC(NC(=O)C2C3CCC(O3)C2C(=O)O)CC(C)(C)C1 (stereo not given)	none
Cn1ncnc2c(=O)n(C)c(=O)nc1-2	G6PDH counter 72.1, Diaphorase inh 55.7
CCCCCc1nc2ccccc2c(=O)n1-c1ccccc1[N+](=O)[O-]	none
O=C1NC(=O)C2(Cc3ccccc3N3CCCC32)C(=O)N1c1cccc(Cl)c1 (stereo not given)	none
COc1ccc(/C=N/N=C(/N)N[N+](=O)[O-])c(OC)c1	none
CCOC(=O)c1c(/N=C/C2C(=O)NC(=S)NC2=O)sc2c1CCC2	PMI act satM6P 2.1
NC(=O)CN1C2CCC1CC(NC(=O)C1CC1)C2 (stereo not given)	none
O=C(CN1CCCCC1)c1ccccc1Cl	PMI act satM6P 2
O=[N+]([O-])/C=C1\NCCN1Cc1ccc(Cl)nc1	none
Cn1cccc1/C=C1/C(=O)NC(=O)N(Cc2ccccc2)C1=O	none
Cc1nc2ccccc2c(=O)n1-c1ccc(Cl)cc1[N+](=O)[O-]	Diaphorase inh 76.7
Cn1cnc([N+](=O)[O-])c1Sc1ccc([N+](=O)[O-])cc1	PMI act satM6P 2
Cc1ccc(N2C(=O)NC(=O)C3(Cc4ccccc4N4CCN(c5ccccc5)CC43)C2=O)cc1 (stereo not given)	PMI act satM6P 2.2
COc1cc(CC2(CCc3ccncc3)C(=O)NC(=O)NC2=O)cc(OC)c1OC	none
Cn1cc2c([N+](=O)[O-])cc([N+](=O)[O-])cc2n1	none
O=C(NC1(C(F)(F)F)Oc2ccc(Cl)cc2O1)N1CCC2(CC1)OCCO2 (stereo not given)	Diaphorase inh 52.1
C[C@@]1(CO)[C@H](O)CC[C@@]2(C)[C@H]1CC[C@H]1C[C@@H]3C[C@@]12CC[C@]3(O)CO	G6PDH counter 53.5
C=CCN1C(=O)NC(=O)/C(=C/c2cccn2C)C1=O	none
O=C(O)c1ccc2c(c1)C1C(Cl)C(Sc3ccccc3[N+](=O)[O-])CC1C(c1cccc([N+](=O)[O-])c1)N2 (stereo not given)	Diaphorase inh 66.0
O=C(/C=C/c1ccccc1)NCCc1cnc[nH]1	none
CCC(C)n1c(O)c(/C=N/Nc2ccccc2)c(=O)[nH]c1=S (stereo not given)	PMI act satM6P 2.7
Cc1cc(C)cc(NC2=NCCCS2)c1	none
C=CCC1C(=O)NC(=S)NC1=O	PMI act satM6P 2
O=C(CN1CCCCC1)c1ccccc1F	PMI act satM6P 2.3
Cc1ccccc1-n1c(O)c(C=NCCN2CCOCC2)c(=O)[nH]c1=O	none
